Results on 2 molecules are retold here after paper PMC7883397 (Cancer treatment and research communications, 2020).

For experiment [1], the system named is UACC-62-R cells. Nature of the experiment: PLX4720-resistant UACC-62-R melanoma cell proliferation. The experiment is classed as cell-based, human. Put shortly: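 The PLX4720-resistant UACC-62-R line was derived by sustained culture in low-dose PLX4720. It was maintained in 20 μM PLX4720, with medium replenished twice weekly. Proliferation was tracked as IncuCyte confluence and IC50 was derived for resistant and wild-type cells.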

The subject of experiment [2] is G361 melanoma cells. Nature of the experiment: G361 melanoma cell proliferation. The experiment is classed as cell-based. As to conditions: Homo sapiens, G-361, read-out: IC50, inhibition of G361 cell proliferation.

On to `CCCS(=O)(=O)Nc1ccc(F)c(C(=O)c2c[nH]c3ncc(Cl)cc23)c1F` [PLX4720], for which the IC50 in experiment [1] (Homo sapiens, read-out: IC50, inhibition of UACC-62-R cell proliferation) came to 26.2 µM. For the same molecule, the “resistance of UACC-62-R relative to UACC-62-WT cells” value in experiment [1] (proliferation in presence of PLX4720) is “approximately six times more resistant”. As to `C=CCc1ccc(O)c(-c2cc(CC=C)ccc2O)c1` [MGN, magnolol], in experiment [2], the IC50 amounted to 38 µM.
